Converted amounts (≈) assume the structure as drawn.
Legend:
Staphylococcus aureus [1] = test: Tested in vitro against Staphylococcus aureus FDA209P JC-1 by agar dilution method; format: functional
In short: (§1)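 MIC by 2-fold agar dilution on Mueller–Hinton agar (footnote says sensitivity test agar).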

Pseudomonas aeruginosa [2] = test: Tested in vitro against Pseudomonas aeruginosa IFO3445 by agar dilution method; format: functional; in short: as §1
Serratia marcescens = test: Tested in vitro against Serratia marcescens IAM1184 by agar dilution method; format: functional; in short: as §1
[3] = system: Staphylococcus epidermidis; test: Tested in vitro against Staphylococcus epidermidis IAM12896 by agar dilution method; format: functional; in short: as §1
Pseudomonas aeruginosa [4] = test: Tested in vivo against Pseudomonas aeruginosa E-2 in mice after peroral dose of drug with 0.5% sodium carboxy methyl cellulose; format: functional; conditions: po
In short: (§2)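 Mice infected, then given compound orally 1 h post-infection as a suspension in 0.5% sodium CMC. ED50 calculated from cumulative mortality on day 7 post-infection by shortened Weil method.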

Staphylococcus aureus [5] = test: Tested in vivo against Staphylococcus aureus IID803 in mice after peroral dose of drug with 0.5% sodium carboxy methyl cellulose; format: functional; conditions: po; in short: as §2
Salmonella typhimurium = test: Tested in vitro against Salmonella Typhimurium IID971 by agar dilution method; format: functional, Salmonella enterica subsp. enterica serovar Typhimurium; conditions: Salmonella enterica; in short: as §1
Escherichia coli = test: Tested in vitro against Escherichia coli NIHJ JC-2 by agar dilution method; format: functional; in short: as §1
Klebsiella pneumoniae = test: Tested in vitro against Klebsiella pneumoniae PCI-602 by agar dilution method; format: functional; in short: as §1
Bacillus subtilis = test: Tested in vitro against Bacillus subtilis ATCC 6633 by agar dilution method; format: functional; in short: as §1
Pseudomonas aeruginosa [6] = test: Tested in vitro against Pseudomonas aeruginosa E-2 by agar dilution method; format: functional; in short: as §1
Proteus vulgaris = test: Tested in vitro against Proteus vulgaris OX-19 by agar dilution method; format: functional; in short: as §1
Staphylococcus aureus [7] = test: Tested in vitro against Staphylococcus aureus IID803 by agar dilution method; format: functional; in short: as §1

Row | MIC (Staphylococcus aureus [1]) | MIC (Pseudomonas aeruginosa [2]) | MIC (Serratia marcescens) | MIC [3] | MIC (Salmonella typhimurium) | MIC (Escherichia coli) | MIC (Klebsiella pneumoniae) | MIC (Bacillus subtilis) | MIC (Pseudomonas aeruginosa [6]) | MIC (Proteus vulgaris) | MIC (Staphylococcus aureus [7]) | Structure (SMILES) | ED50 (Pseudomonas aeruginosa [4]) | ED50 (Staphylococcus aureus [5])
1 | 0.39 mg/L (≈ 1.03 µM) | 3.13 mg/L (≈ 8.29 µM) | 0.78 mg/L (≈ 2.07 µM) | 0.78 mg/L (≈ 2.07 µM) | 0.1 mg/L (≈ 0.265 µM) | 0.1 mg/L (≈ 0.265 µM) | 0.025 mg/L (≈ 0.0662 µM) | 0.1 mg/L (≈ 0.265 µM) | 3.13 mg/L (≈ 8.29 µM) | 0.1 mg/L (≈ 0.265 µM) | 0.39 mg/L (≈ 1.03 µM) | CC1CN(c2c(F)cc3c(=O)c(C(=O)O)cn(C4CC4)c3c2F)CC(C)N1 (stereo unspecified) | 11.7 mg/kg | 2.21 mg/kg
2 | 0.39 mg/L (≈ 1.07 µM) | 1.56 mg/L (≈ 4.29 µM) | 0.39 mg/L (≈ 1.07 µM) | 0.78 mg/L (≈ 2.15 µM) | 0.025 mg/L (≈ 0.0688 µM) | 0.05 mg/L (≈ 0.138 µM) | 0.0125 mg/L (≈ 0.0344 µM) | 0.05 mg/L (≈ 0.138 µM) | 1.56 mg/L (≈ 4.29 µM) | 0.05 mg/L (≈ 0.138 µM) | 0.2 mg/L (≈ 0.55 µM) | CC1CN(c2c(F)cc3c(=O)c(C(=O)O)cn(C4CC4)c3c2F)CCN1 (stereo unspecified) | 8.84 mg/kg | 2.21 mg/kg
3 | 0.2 mg/L (≈ 0.508 µM) | 12.5 mg/L (≈ 31.8 µM) | 6.25 mg/L (≈ 15.9 µM) | 0.39 mg/L (≈ 0.991 µM) | 0.78 mg/L (≈ 1.98 µM) | 0.78 mg/L (≈ 1.98 µM) | 0.1 mg/L (≈ 0.254 µM) | 0.05 mg/L (≈ 0.127 µM) | 12.5 mg/L (≈ 31.8 µM) | 0.39 mg/L (≈ 0.991 µM) | 0.2 mg/L (≈ 0.508 µM) | CC1CN(c2c(F)cc3c(=O)c(C(=O)O)cn(C4CC4)c3c2F)CC(C)N1O (stereo unspecified) | 35.4 mg/kg | 1.67 mg/kg
4 | 0.39 mg/L (≈ 1.03 µM) | 3.13 mg/L (≈ 8.25 µM) | 0.78 mg/L (≈ 2.06 µM) | 0.78 mg/L (≈ 2.06 µM) | 0.05 mg/L (≈ 0.132 µM) | 0.1 mg/L (≈ 0.264 µM) | 0.025 mg/L (≈ 0.0659 µM) | 0.025 mg/L (≈ 0.0659 µM) | 3.13 mg/L (≈ 8.25 µM) | 0.1 mg/L (≈ 0.264 µM) | 0.2 mg/L (≈ 0.527 µM) | CC1CN(c2c(F)cc3c(=O)c(C(=O)O)cn(C4CC4)c3c2F)CCN1O (stereo unspecified) | 22.9 mg/kg | 1.67 mg/kg
5 | 0.39 mg/L (≈ 1.07 µM) | 1.56 mg/L (≈ 4.27 µM) | 0.78 mg/L (≈ 2.14 µM) | 0.78 mg/L (≈ 2.14 µM) | 0.025 mg/L (≈ 0.0684 µM) | 0.1 mg/L (≈ 0.274 µM) | 0.025 mg/L (≈ 0.0684 µM) | 0.05 mg/L (≈ 0.137 µM) | 1.56 mg/L (≈ 4.27 µM) | 0.05 mg/L (≈ 0.137 µM) | 0.39 mg/L (≈ 1.07 µM) | O=C(O)c1cn(C2CC2)c2c(F)c(N3CCN(O)CC3)c(F)cc2c1=O | 4.81 mg/kg | 3.34 mg/kg

Row | Structure (SMILES) | MIC (Staphylococcus aureus [1]) | MIC (Pseudomonas aeruginosa [2]) | MIC (Serratia marcescens) | MIC [3] | MIC (Salmonella typhimurium) | MIC (Escherichia coli) | MIC (Klebsiella pneumoniae) | MIC (Bacillus subtilis) | MIC (Pseudomonas aeruginosa [6]) | MIC (Proteus vulgaris) | MIC (Staphylococcus aureus [7]) | ED50 (Pseudomonas aeruginosa [4]) | ED50 (Staphylococcus aureus [5])
6 | O=C(O)c1cn(C2CC2)c2c(F)c(N3CCNCC3)c(F)cc2c1=O | 0.2 mg/L (≈ 0.573 µM) | 0.78 mg/L (≈ 2.23 µM) | 0.39 mg/L (≈ 1.12 µM) | 0.78 mg/L (≈ 2.23 µM) | 0.025 mg/L (≈ 0.0716 µM) | 0.05 mg/L (≈ 0.143 µM) | 0.025 mg/L (≈ 0.0716 µM) | 0.1 mg/L (≈ 0.286 µM) | 0.78 mg/L (≈ 2.23 µM) | 0.05 mg/L (≈ 0.143 µM) | 0.39 mg/L (≈ 1.12 µM) | 6.7 mg/kg | 5.82 mg/kg
7 | O=C(O)c1cn(C2CC2)c2cc(N3CCNCC3)c(F)cc2c1=O [CIPROFLOXACIN] | 0.39 mg/L (≈ 1.18 µM) | 0.78 mg/L (≈ 2.35 µM) | 0.39 mg/L (≈ 1.18 µM) | 1.56 mg/L (≈ 4.71 µM) | 0.025 mg/L (≈ 0.0754 µM) | – | 0.025 mg/L (≈ 0.0754 µM) | 0.1 mg/L (≈ 0.302 µM) | 0.78 mg/L (≈ 2.35 µM) | 0.05 mg/L (≈ 0.151 µM) | 0.78 mg/L (≈ 2.35 µM) | 30.8 mg/kg | 35.4 mg/kg
8 | CCn1cc(C(=O)O)c(=O)c2cc(F)c(N3CCNCC3)cc21 [NORFLOXACIN] | 0.39 mg/L (≈ 1.22 µM) | 3.13 mg/L (≈ 9.8 µM) | 0.78 mg/L (≈ 2.44 µM) | 3.13 mg/L (≈ 9.8 µM) | 0.1 mg/L (≈ 0.313 µM) | 0.39 mg/L (≈ 1.22 µM) | 0.1 mg/L (≈ 0.313 µM) | 0.39 mg/L (≈ 1.22 µM) | 3.13 mg/L (≈ 9.8 µM) | 0.2 mg/L (≈ 0.626 µM) | 1.56 mg/L (≈ 4.89 µM) | 107 mg/kg | 91.7 mg/kg
9 | CC1COc2c(N3CCN(C)CC3)c(F)cc3c(=O)c(C(=O)O)cn1c23 (stereo unspecified) [OFLOXACIN] | 0.39 mg/L (≈ 1.08 µM) | 3.13 mg/L (≈ 8.66 µM) | 0.78 mg/L (≈ 2.16 µM) | 0.78 mg/L (≈ 2.16 µM) | 0.1 mg/L (≈ 0.277 µM) | 0.2 mg/L (≈ 0.553 µM) | 0.1 mg/L (≈ 0.277 µM) | 0.2 mg/L (≈ 0.553 µM) | 3.13 mg/L (≈ 8.66 µM) | 0.1 mg/L (≈ 0.277 µM) | 0.78 mg/L (≈ 2.16 µM) | 54.5 mg/kg | 8.84 mg/kg

— ChEMBL document CHEMBL1126799, “Synthesis of antimicrobial agents. 5. In vivo metabolism of 7-(4-hydroxypiperazin-1-yl)quinolones” (1993)
